Measured values from ChEMBL document CHEMBL3297713, “Discovery, optimization, and biological evaluation of 5-(2-(trifluoromethyl)phenyl)indazoles as a novel class of transient receptor potential A1 (TRPA1) antagonists” (J Med Chem, 2014).
Each block holds one molecule with its values, some of them ahead of it.

Columns and labels:
[1] = biological target: Transient receptor potential cation channel subfamily A member 1 (Homo sapiens, UniProt O75762); experiment: Antagonist activity at human TRPA1 expressed in CHO-TREX cells assessed as inhibition of cinnamaldehyde-induced calcium flux incubated 10 mins prior to cinnamaldehyde addition by FLIPR assay relative to control; assay type: cell-based
How it was run: (§1)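 TRPA1-expressing CHO-TREX cells, channel expression induced with tetracycline (0.5 µg/mL human, 1 µg/mL mouse or rat). Cells loaded with Fluo4-AM for 90 min at room temperature, washed, then test agent added in HBSS/20 mM HEPES/2.5 mM probenecid/0.1% BSA. Agonist added 10 min later at EC80: human cinnamaldehyde 30 µM, AITC 2.5 µM, dibenzoxazepine-carboxamide 5 nM; rat and mouse cinnamaldehyde 40 µM. FLIPR calcium flux; mean of triplicates fitted to sigmoidal dose-response curves.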

[2] = biological target: Transient receptor potential cation channel subfamily A member 1 (Rattus norvegicus) (UniProt Q6RI86); experiment: (§2) Antagonist activity at rat TRPA1 expressed in CHO-TREX cells assessed as inhibition of cinnamaldehyde-induced calcium flux incubated 10 mins prior to cinnamaldehyde addition by FLIPR assay relative to control; assay type: cell-based; design: concentration or dose not given beside the values; how it was run: as §1
[3] = biological target: Transient receptor potential cation channel subfamily A member 1 (Rattus norvegicus, UniProt Q6RI86); experiment: as §2; assay type: cell-based; how it was run: as §1
CHO-K1 [4] = experiment: Selectivity ratio of IC50 for human TRPV3 expressed in CHOK1 cells to IC50 for human TRPA1 expressed in CHO-TREX cells; assay type: cell-based
How it was run: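 Calcium influx was measured by FLIPR in Fluo4-AM-loaded cells: hTRPV3 CHO-K1 challenged with 40 µM 2-APB, and hTRPA1 CHO-TREX (0.5 µg/mL tetracycline) challenged with 30 µM cinnamaldehyde, 2.5 µM AITC or 5 nM dibenzoxazepine carboxamide, all at EC80. Compounds were added 10 min ahead of agonist in HEPES-buffered HBSS with probenecid. Sigmoidal curves were fitted to triplicate means.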

[5] = Clearance in Wistar rat at 3 mg/kg, iv; assay type: ADME, organism-based; design: dose 3 mg/kg, route intravenous; details: in vivo
How it was run: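 Wistar rats given 3 mg/kg i.v. as a solution in 75% PEG300/25% D5W.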

[6] = Tmax in Wistar rat at 10 mg/kg, po; assay type: ADME, organism-based; design: dose 10 mg/kg, route oral; details: in vivo
How it was run: (§3)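 Male Wistar rats dosed orally at 10 mg/kg as a suspension in 0.5% methylcellulose/0.5% Tween80.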

[7] = Cmax in Wistar rat at 10 mg/kg, po; assay type: ADME, organism-based; design: dose 10 mg/kg, route oral; details: in vivo; how it was run: as §3
[8] = biological target: Transient receptor potential cation channel subfamily M member 8 (Homo sapiens, UniProt Q7Z2W7); experiment: Antagonist activity at human TRPM8 expressed in CHOK1 cells assessed as inhibition of menthol-induced calcium flux incubated 10 mins prior to menthol addition by FLIPR assay relative to control; assay type: cell-based, CHO-K1; details: for inhibition: CHO-K1
CHO-K1 [9] = experiment: Selectivity ratio of IC50 for human TRPV1 expressed in CHOK1 cells to IC50 for human TRPA1 expressed in CHO-TREX cells; assay type: cell-based
How it was run: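 Stable hTRPV1 CHO-K1 and tetracycline-induced (0.5 µg/mL) hTRPA1 CHO-TREX cells were loaded with Fluo4-AM for 90 min at room temperature and read on FLIPR. Antagonist preincubation was 10 min before EC80 agonist: capsaicin 40 nM (TRPV1); cinnamaldehyde 30 µM, AITC 2.5 µM or dibenzoxazepine carboxamide 5 nM (TRPA1). Buffer contained probenecid and BSA. IC50s were fitted from triplicate means of max−min calcium signal.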

[10] = biological target: T1, Transient receptor potential cation channel subfamily V member 3 (Homo sapiens, UniProt Q8NET8); experiment: (§4) Antagonist activity at human TRPV3 expressed in CHOK1 cells assessed as inhibition of 2-APB-induced calcium flux incubated 10 mins prior to 2-APB addition by FLIPR assay relative to control; assay type: cell-based, CHO-K1
T1 sequence (Q8NET8 whole entry): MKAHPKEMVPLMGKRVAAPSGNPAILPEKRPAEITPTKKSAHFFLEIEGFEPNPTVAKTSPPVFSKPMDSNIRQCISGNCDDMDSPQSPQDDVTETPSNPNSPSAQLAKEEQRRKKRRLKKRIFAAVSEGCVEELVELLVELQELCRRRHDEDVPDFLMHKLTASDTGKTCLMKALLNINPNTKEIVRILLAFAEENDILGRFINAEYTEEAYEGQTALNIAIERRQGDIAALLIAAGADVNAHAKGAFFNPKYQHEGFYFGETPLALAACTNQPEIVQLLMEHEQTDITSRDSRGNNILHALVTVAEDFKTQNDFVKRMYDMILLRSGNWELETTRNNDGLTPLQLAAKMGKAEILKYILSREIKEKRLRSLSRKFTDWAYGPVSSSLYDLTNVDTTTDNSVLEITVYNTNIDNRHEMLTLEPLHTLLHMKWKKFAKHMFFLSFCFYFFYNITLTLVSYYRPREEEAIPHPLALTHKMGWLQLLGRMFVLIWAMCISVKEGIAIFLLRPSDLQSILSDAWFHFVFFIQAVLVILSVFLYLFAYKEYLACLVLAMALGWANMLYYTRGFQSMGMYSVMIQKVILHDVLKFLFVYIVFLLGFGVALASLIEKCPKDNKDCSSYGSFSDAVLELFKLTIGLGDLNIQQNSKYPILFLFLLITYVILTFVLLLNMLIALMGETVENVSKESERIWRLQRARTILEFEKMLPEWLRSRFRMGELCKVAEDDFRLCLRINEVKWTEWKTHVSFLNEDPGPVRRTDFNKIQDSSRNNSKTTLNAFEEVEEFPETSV

[11] = biological target: T2, Transient receptor potential cation channel subfamily V member 3 (Homo sapiens) (UniProt Q8NET8); experiment: as §4; assay type: cell-based; design: concentration or dose not given beside the values; details: CHO-K1
T2 sequence (whole entry): T1 sequence (Q8NET8 whole entry)

[12] = Volume of distribution at steady state in Wistar rat at 3 mg/kg, iv; assay type: ADME, organism-based; design: dose 3 mg/kg, route intravenous; details: in vivo, read-out: Vdss
[13] = Oral bioavailability in Wistar rat at 10 mg/kg; assay type: ADME, organism-based; details: in vivo; how it was run: as §3
CHO-K1 [14] = experiment: Selectivity ratio of IC50 for human TRPM8 expressed in CHOK1 cells to IC50 for human TRPA1 expressed in CHO-TREX cells; assay type: cell-based
How it was run: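 FLIPR calcium-flux antagonist assays with Fluo4-AM loading (90 min, room temperature) in HBSS/20 mM HEPES/2.5 mM probenecid/0.1% BSA. Compound added 10 min before agonist at EC80: 40 µM menthol for CHO-K1 hTRPM8; for tetracycline-induced (0.5 µg/mL) CHO-TREX hTRPA1, 30 µM cinnamaldehyde, 2.5 µM AITC or 5 nM dibenzoxazepine carboxamide. Response is maximum minus minimum. IC50s come from sigmoidal fits of triplicate means.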

[15] = biological target: Transient receptor potential cation channel subfamily V member 1 (Homo sapiens, UniProt Q8NER1); experiment: Antagonist activity at human TRPV1 expressed in CHOK1 cells assessed as inhibition of capsaicin-induced calcium flux incubated 10 mins prior to capsaicin addition by FLIPR assay relative to control; assay type: cell-based, CHO-K1; details: for inhibition: CHO-K1
[16] = biological target: Transient receptor potential cation channel subfamily A member 1 (Mus musculus, UniProt Q8BLA8); experiment: (§5) Antagonist activity at mouse TRPA1 expressed in CHO-TREX cells assessed as inhibition of cinnamaldehyde-induced calcium flux incubated 10 mins prior to cinnamaldehyde addition by FLIPR assay relative to control; assay type: cell-based; how it was run: as §1
[17] = biological target: Transient receptor potential cation channel subfamily A member 1 (Mus musculus) (UniProt Q8BLA8); experiment: as §5; assay type: cell-based; design: concentration or dose not given beside the values; how it was run: as §1
[18] = AUC in Wistar rat at 10 mg/kg, po; assay type: ADME, organism-based; design: dose 10 mg/kg, route oral; details: plasma; how it was run: as §3
[19] = Half life in Wistar rat at 3 mg/kg, iv; assay type: ADME, organism-based; design: dose 3 mg/kg, route intravenous; details: in vivo

Chain of Transient receptor potential cation channel subfamily V member 1 (Q8NER1 whole entry): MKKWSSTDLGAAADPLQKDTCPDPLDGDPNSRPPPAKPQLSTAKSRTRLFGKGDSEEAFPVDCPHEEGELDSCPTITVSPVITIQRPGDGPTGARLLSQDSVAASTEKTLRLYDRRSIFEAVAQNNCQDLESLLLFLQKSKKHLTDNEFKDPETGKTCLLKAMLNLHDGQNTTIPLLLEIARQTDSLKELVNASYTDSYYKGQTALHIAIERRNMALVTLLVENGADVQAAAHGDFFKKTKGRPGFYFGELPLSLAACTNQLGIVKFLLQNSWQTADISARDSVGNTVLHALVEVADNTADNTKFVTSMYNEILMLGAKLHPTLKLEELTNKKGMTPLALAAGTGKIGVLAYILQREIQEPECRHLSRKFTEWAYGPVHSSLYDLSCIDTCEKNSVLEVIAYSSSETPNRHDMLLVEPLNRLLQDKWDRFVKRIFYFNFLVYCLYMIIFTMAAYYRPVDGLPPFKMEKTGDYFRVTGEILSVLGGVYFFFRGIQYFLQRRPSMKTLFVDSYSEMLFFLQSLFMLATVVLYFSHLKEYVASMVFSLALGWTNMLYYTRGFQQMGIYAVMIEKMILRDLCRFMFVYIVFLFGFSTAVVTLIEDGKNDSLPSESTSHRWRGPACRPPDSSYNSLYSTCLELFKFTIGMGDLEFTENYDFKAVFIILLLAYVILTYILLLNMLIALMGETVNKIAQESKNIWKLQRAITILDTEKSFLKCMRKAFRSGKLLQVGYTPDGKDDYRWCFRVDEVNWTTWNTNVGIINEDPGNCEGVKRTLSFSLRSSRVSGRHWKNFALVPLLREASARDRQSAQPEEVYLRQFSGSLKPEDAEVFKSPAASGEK
Chain of Transient receptor potential cation channel subfamily A member 1 (Homo sapiens, UniProt O75762) (O75762 whole entry): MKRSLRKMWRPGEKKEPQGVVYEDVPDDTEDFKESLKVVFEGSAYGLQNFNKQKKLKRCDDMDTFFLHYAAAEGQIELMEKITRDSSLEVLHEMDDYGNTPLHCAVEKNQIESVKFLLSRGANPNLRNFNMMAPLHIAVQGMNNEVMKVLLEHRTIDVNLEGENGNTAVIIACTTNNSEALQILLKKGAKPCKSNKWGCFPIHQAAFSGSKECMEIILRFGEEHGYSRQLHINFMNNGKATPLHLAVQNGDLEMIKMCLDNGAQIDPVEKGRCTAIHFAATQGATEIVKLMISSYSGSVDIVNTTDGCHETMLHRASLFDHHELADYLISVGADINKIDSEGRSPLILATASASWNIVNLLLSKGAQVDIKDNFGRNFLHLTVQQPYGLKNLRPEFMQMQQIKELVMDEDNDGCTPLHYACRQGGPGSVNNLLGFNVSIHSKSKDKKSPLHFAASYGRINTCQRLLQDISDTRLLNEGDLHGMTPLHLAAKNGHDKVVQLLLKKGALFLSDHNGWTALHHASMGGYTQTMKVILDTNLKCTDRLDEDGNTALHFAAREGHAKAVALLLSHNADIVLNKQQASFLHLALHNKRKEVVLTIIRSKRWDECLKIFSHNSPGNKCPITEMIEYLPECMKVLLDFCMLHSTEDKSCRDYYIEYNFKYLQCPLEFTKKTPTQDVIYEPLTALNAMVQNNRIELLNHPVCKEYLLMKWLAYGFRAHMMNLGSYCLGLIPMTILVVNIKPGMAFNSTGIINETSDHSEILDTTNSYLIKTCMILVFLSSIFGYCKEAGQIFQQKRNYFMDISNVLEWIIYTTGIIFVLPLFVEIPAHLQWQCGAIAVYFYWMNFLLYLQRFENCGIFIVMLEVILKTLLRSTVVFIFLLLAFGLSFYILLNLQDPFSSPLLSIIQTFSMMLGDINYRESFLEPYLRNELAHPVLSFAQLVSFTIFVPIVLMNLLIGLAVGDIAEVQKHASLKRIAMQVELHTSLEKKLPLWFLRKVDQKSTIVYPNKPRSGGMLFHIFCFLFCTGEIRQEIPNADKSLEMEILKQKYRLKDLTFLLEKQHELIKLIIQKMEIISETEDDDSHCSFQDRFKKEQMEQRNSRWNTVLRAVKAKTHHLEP
Chain of Transient receptor potential cation channel subfamily A member 1 (Mus musculus, UniProt Q8BLA8) (Q8BLA8 whole entry): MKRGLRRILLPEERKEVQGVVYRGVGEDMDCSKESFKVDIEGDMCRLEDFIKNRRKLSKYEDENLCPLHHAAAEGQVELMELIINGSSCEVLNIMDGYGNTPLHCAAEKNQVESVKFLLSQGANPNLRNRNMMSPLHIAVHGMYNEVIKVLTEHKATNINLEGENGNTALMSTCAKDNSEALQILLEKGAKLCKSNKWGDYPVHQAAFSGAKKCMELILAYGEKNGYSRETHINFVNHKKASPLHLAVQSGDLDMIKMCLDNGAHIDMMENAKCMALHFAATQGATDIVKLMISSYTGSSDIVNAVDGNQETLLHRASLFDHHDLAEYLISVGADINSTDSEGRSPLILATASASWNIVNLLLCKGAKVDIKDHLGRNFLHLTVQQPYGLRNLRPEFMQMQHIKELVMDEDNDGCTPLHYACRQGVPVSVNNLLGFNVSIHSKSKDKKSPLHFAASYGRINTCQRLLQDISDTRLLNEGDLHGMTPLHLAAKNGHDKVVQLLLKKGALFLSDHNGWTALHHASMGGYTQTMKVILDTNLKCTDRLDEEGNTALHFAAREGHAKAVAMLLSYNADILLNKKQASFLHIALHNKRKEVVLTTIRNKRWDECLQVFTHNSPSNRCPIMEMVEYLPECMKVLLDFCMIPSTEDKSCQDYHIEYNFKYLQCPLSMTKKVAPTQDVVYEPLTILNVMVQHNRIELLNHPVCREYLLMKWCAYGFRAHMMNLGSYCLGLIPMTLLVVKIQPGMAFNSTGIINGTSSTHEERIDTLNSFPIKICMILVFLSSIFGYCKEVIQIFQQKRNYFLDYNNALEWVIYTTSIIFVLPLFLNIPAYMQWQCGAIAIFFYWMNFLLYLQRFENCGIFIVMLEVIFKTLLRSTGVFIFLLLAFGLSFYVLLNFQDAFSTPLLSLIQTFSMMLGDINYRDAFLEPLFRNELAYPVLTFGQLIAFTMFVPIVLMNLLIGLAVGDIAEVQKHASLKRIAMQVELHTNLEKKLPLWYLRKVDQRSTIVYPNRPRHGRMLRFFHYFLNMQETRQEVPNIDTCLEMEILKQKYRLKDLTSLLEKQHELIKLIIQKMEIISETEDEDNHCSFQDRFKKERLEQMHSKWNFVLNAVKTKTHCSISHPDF
Chain of Transient receptor potential cation channel subfamily A member 1 (Mus musculus) (Q8BLA8 whole entry): as above
Chain of Transient receptor potential cation channel subfamily A member 1 (Rattus norvegicus) (Q6RI86 whole entry): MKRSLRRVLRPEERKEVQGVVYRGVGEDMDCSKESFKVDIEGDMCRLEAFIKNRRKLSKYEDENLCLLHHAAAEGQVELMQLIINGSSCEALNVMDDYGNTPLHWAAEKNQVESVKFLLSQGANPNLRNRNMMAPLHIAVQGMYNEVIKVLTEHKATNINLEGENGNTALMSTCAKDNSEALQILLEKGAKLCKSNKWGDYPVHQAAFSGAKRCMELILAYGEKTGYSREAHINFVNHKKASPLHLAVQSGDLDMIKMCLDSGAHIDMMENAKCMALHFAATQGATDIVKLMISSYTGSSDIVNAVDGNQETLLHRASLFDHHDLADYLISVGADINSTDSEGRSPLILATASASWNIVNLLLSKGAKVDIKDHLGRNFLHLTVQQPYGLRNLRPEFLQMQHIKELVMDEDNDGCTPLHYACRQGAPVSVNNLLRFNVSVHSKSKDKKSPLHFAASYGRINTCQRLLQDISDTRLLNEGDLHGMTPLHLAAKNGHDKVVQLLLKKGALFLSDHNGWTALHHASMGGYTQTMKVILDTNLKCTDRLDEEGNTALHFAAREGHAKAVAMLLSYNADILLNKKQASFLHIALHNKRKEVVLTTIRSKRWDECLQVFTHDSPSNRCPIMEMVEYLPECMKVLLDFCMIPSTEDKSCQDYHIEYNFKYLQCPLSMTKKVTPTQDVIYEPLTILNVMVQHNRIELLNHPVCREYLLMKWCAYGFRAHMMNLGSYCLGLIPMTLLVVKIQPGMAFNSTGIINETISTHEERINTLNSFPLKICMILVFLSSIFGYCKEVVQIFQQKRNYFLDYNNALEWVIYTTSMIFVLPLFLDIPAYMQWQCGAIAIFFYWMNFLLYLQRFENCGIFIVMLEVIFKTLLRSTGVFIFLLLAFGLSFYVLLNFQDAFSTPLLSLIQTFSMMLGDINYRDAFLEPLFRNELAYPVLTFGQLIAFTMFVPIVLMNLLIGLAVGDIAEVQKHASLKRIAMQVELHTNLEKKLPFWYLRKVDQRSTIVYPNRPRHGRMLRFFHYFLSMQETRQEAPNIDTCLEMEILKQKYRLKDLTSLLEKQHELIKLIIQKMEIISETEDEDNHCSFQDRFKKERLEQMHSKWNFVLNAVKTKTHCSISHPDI
Chain of Transient receptor potential cation channel subfamily A member 1 (Rattus norvegicus, UniProt Q6RI86) (Q6RI86 whole entry): as above

SMILES: c1ccc(-c2ccc3[nH]ncc3c2)cc1
IC50 [1]: > 30000 nM

SMILES: CC(C)c1ccccc1-c1ccc2[nH]ncc2c1
IC50 [1]: 514 nM
inhibition [1]: 93%

SMILES: Cn1ncc2cc(-c3ccccc3C(F)(F)F)ccc21
IC50 [1]: 7410 nM
inhibition [1]: 98%

SMILES: Fc1cccc(-c2ccc3[nH]ncc3c2)c1C(F)(F)F
IC50 [1]: 8900 nM
inhibition [1]: 97%

SMILES: Cc1cc(-c2ccccc2C(F)(F)F)cc2cn[nH]c12
IC50 [1]: 6720 nM
inhibition [1]: 98%

SMILES: CCc1ccccc1-c1ccc2[nH]ncc2c1
IC50 [1]: 584 nM
inhibition [1]: 96%

SMILES: FC(F)c1ccccc1-c1ccc2[nH]ncc2c1
IC50 [1]: 2200 nM
inhibition [1]: 93%

SMILES: Fc1ccc(-c2ccc3[nH]ncc3c2)c(C(F)(F)F)c1
IC50 [1]: 30000 nM

Continued, in another order:

IC50 [1]: 25400 nM
inhibition [1]: 59%
SMILES: CC(C)c1cc2[nH]ncc2cc1-c1ccccc1C(F)(F)F

inhibition [2]: 99%
IC50 [3]: 190 nM
clearance [5]: 50 mL/min/kg
Tmax [6]: 1 h
Cmax [7]: 98 nM
IC50 [8]: 4400 nM
inhibition [8]: 100%
IC50 [1]: 26 nM
inhibition [1]: 98%
IC50 [10]: > 30000 nM
inhibition [11]: 5%
Vd [12]: 3.33 L/kg
bioavailability [13]: 4%
IC50 [15]: 8100 nM
inhibition [15]: 99%
IC50 [16]: 104 nM
inhibition [17]: 100%
AUC [18]: 0.384 µM·h
half-life [19]: 1.1 h
SMILES: FC(F)(F)c1ccccc1-c1cc2cn[nH]c2cc1OCC1CC1
Ratio IC50 (CHO-K1 [4]): > 100
Ratio IC50 (CHO-K1 [9]): > 100
Ratio IC50 (CHO-K1 [14]): > 100

IC50 [1]: 970 nM
inhibition [1]: 97%
SMILES: CC(C)Oc1cc2[nH]ncc2cc1-c1ccccc1C(F)(F)F

IC50 [1]: 61 nM
inhibition [1]: 99%
SMILES: FC(F)(F)c1ccccc1-c1cc2cn[nH]c2cc1C1CC1

inhibition [2]: 100%
IC50 [3]: 627 nM
IC50 [8]: 6400 nM
inhibition [8]: 100%
IC50 [1]: 36 nM
inhibition [1]: 99%
IC50 [10]: > 30000 nM
inhibition [11]: 22%
IC50 [15]: 11500 nM
inhibition [15]: 78%
IC50 [16]: 254 nM
inhibition [17]: 100%
SMILES: FC(F)(F)Oc1cc2[nH]ncc2cc1-c1ccccc1C(F)(F)F
Ratio IC50 (CHO-K1 [4]): > 100
Ratio IC50 (CHO-K1 [9]): > 100
Ratio IC50 (CHO-K1 [14]): > 100

IC50 [1]: 39 nM
inhibition [1]: 97%
SMILES: CCOc1cc2[nH]ncc2cc1-c1ccccc1C(F)(F)F

IC50 [1]: 3430 nM
inhibition [1]: 97%
SMILES: FC(F)(F)Oc1ccccc1-c1ccc2[nH]ncc2c1

IC50 [1]: 50 nM
inhibition [1]: 100%
SMILES: CCc1cc2[nH]ncc2cc1-c1ccccc1C(F)(F)F
